Shown are actives, neighbours in structure and some others; about 2.2% of the full set was active somewhere.
SUMO1-SIM PPI: modulators of SUMO1 protein-protein interactions, primary screen, biochemical, uHTS. SUMO1 binding to a labelled peptide, TR-FRET, 1 h. inhibition, % at 20 µM. 360,000 tested, 0.33% active. AID 602429, 2012; in the data active means inhibition above about 37%
Target sequence (P63165 whole entry, looked up): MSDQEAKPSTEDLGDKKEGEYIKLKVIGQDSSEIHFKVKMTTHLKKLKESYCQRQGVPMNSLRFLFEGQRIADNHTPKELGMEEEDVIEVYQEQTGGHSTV
DNMT1 inh: human DNMT1 methyltransferase inhibitors, primary screen, biochemical, molecular beacon, fluorescence, HinP1I cleavage, uHTS; AID 588458, 2011; 360,000 tested, 0.83% active; inhibition (reported as % activation of signal), % at 10 µM; in the data active means inhibition above about 50%
STEP inh: STEP phosphatase inhibitors, primary screen, biochemical, fluorescence intensity, uHTS. Tyrosine-protein phosphatase non-receptor type 5 (Homo sapiens), P54829. recombinant STEP, OMFP fluorogenic substrate. inhibition, % at 20 µM. 360,000 tested, 0.25% active;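 active means inhibition at 20 µM, scaled per plate between control wells, above about 37%, limit read from the data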;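 further: 0% = DMSO with enzyme and substrate and 100% = substrate only without enzyme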
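Assay system: isolated STEP enzyme. Buffer or medium: pH 6.0 Bis-Tris with DTT and Tween 20. Also added: fluorogenic phosphatase substrate OMFP at 25 µM final. Dosing: 20 µM, 1% DMSO. Timing: 20 min reaction, room temperature, in the dark. Measured by: fluorescence intensity, excitation 480 nm, emission 540 nm. Evaluation: normalized % inhibition.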
Scp1 inh: Scp-1 phosphatase inhibitors, primary screen, biochemical, colorimetric, uHTS; Carboxy-terminal domain RNA polymerase II polypeptide A small phosphatase 1 (Homo …; Recombinant Scp1, phosphopeptide, malachite green phosphate absorbance; inhibition, % at 20 µM; 340,000 tested, 0.88% active; AID 493091, 2011;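 active means inhibition above about 50% at 20 µM, limit read from the data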;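 further: plate controls were DMSO wells with enzyme for no effect and wells lacking enzyme for full effect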
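System: SCP-1 catalytic domain; Reagent: Phospho 17-mer peptide substrate; Doses: one concentration, 20 µM, with 1.0% DMSO; Incubation: 45 min room-temperature reaction, 5 min colour, 30 min stabiliser; Signal: Phosphate-binding colour reagent, absorbance read at 630 nm.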
LMPTP block: LMPTP phosphatase inhibitors, primary screen, biochemical, fluorescence intensity, uHTS; Low molecular weight phosphotyrosine protein phosphatase (Homo sapiens), P24666; recombinant LMPTP-A, OMFP fluorogenic substrate; inhibition, % at 20 µM; 360,000 tested, 0.22% active;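 active means compounds that cut the enzyme signal by at least half of the control window in the single-dose screen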;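 further: plate controls were DMSO wells with enzyme plus substrate for no effect and substrate without enzyme for full effect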
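test system = LMPTP-A | amount = 0.625 nM LMPTP-A final | reagent = fluorogenic phosphatase substrate OMFP at 400 µM final | incubation = 50 min at room temperature | benchmarks = no-enzyme low control, uninhibited high control | medium = Bis-Tris pH 6.0, DTT, detergent | signal = fluorescence intensity of OMFP turnover product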
GRK2 aptamer HTS: compounds blocking aptamer binding on GRK2 – biochemical, human GRK2, bead flow cytometry, HTS, primary screen | Beta-adrenergic receptor kinase 1 (Homo sapiens), P25098 | 330,000 tested, 0.59% active | FAM-aptamer displacement from GRK2 | inhibition of aptamer binding, % at 10 µM | AID 488847, 2010;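 active means inhibition of aptamer binding above 40%, roughly 3 SD of noise, on plates passing a quality check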;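 further: median bead fluorescence of bound FAM aptamer so fluorescent compounds give negative values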
Target sequence (P25098 whole entry, looked up): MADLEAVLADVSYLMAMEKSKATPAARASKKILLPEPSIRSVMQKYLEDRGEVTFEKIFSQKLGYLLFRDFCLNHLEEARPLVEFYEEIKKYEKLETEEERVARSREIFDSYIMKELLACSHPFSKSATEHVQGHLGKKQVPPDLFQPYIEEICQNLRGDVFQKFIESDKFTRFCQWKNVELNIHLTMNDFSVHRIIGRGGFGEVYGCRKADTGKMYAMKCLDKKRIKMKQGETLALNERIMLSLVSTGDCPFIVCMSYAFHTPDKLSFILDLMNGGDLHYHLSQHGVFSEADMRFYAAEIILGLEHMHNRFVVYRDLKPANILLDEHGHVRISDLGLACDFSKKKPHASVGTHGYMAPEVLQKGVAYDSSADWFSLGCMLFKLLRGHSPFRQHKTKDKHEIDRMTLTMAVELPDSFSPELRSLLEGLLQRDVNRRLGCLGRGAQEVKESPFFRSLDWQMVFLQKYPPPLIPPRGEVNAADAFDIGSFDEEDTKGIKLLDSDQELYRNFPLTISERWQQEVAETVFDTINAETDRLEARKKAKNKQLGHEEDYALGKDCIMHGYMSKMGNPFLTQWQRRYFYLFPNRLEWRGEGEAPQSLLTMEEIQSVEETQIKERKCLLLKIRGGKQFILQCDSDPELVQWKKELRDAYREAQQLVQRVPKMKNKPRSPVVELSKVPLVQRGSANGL
Scp1 confirm: Scp-1 phosphatase inhibitors, retest, confirmation, biochemical, colorimetric, single concentration | 2,500 tested, 61% active | shares compounds with Scp1 inh | recombinant SCP-1 catalytic domain, phosphate release, malachite green absorbance | AID 540281, 2011 | inhibition, % at 20 µM;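 further: plate controls were DMSO with enzyme for no effect and buffer wells lacking enzyme for full effect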
Scp-1 MG ctr: colorimetric readout interference by compounds, confirmation, artefact control for Scp-1 inhibitor project, biochemical, single concentration. shares compounds with Scp1 inh. Colorimetric interference counterscreen, malachite green absorbance 630 nm. apparent inhibition (interference), % at 20 µM. 2,500 tested, under 10 active;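 further: compounds added after enzyme reaction finished so only phosphate colour detection is probed; plate controls were DMSO wells with completed Scp-1 reaction for no effect and substrate wells lacking enzyme for full effect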
Scp1 DSF: Scp-1 binding by thermal shift, confirmation, orthogonal assay for Scp-1 inhibitor project, biophysical, differential scanning fluorimetry | shares compounds with Scp1 inh | Recombinant SCP1, Sypro Orange thermal shift Tm | thermal shift relative to vanadate control, % at 40 µM | 1,500 tested, 25% active;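 active means substances whose mean melting-temperature shift, as a percentage of the reference inhibitor's shift, reaches about 5.3%, limit read from the data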;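 further: 0% = Tm of DMSO wells and 100% = Tm with sodium orthovanadate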
Starred values were filed as active, the others as inactive; · = no result shown.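 How the source made its calls, unless noted: active means inhibition of at least 30% at 20 µM; inactive means the rest.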

SMILES | SUMO1-SIM PPI | DNMT1 inh | STEP inh | Scp1 inh | LMPTP block | GRK2 aptamer HTS | Scp1 confirm | Scp-1 MG ctr | others
CC(/C=C/c1ccco1)=N\NC(=O)c1cc(Cl)ccc1O | 36 | 49 | 2 | 54* | 0 | 8 | 68* | -13 | Scp1 DSF=16*
O=C(OCc1nnc(-c2ccccc2)o1)c1ccc(S(=O)(=O)NCc2ccco2)cc1 | -1 | 19 | -1 | 53* | 2 | 1 | 68* | -11 | Scp1 DSF=5
COCCn1nnnc1C(C(C)C)N1CCSCC1 (stereo not drawn) | -2 | 1 | -1 | 67* | -2 | 0 | -5 | -12
CC(C)OC(=O)C1C2C=CC3(CN(Cc4cccs4)C(=O)C13)O2 (stereo not drawn) | -3 | 1 | -1 | 68* | -1 | 1 | -12 | -10
CCOC(=O)N1CCC(N(CCN(C)C)C(=S)Nc2cc(C)ccc2C)CC1 | -2 | -2 | -1 | -3 | -10 | 1 | · | ·
CCC(=O)N1CCC1(C)C(=O)Nc1cccc2c1CCCC2 (stereo not drawn) | -7 | 4 | 3 | · | -2 | · | · | ·
Cc1ccc(O)c(C(=O)c2cnc3c(c2)CN(C)C(=O)N3)c1 | -6 | -3 | -4 | -5 | -1 | 0 | · | ·
CCc1ccc(NC(=O)CC2C(=O)NCCN2C(=O)c2ccc(F)cc2)cc1 (stereo not drawn) | -2 | 2 | -5 | 10 | 0 | 1 | -17 | -17
Cc1[nH]c2ccccc2c1C(=O)C(=O)NCc1nnnn1-c1ccc(F)c(F)c1 | 1 | -1 | -3 | · | 1 | · | · | ·
O=C(NCc1ccccc1)OC1CC2CC1[C@H]1CCCCN1C2=O (stereo partly drawn) | 0 | · | · | · | -1 | · | · | ·
O=C(NCc1ccccc1)c1nc(-c2c(F)cccc2F)oc1-c1ccccc1 | -1 | · | · | · | 3 | · | · | ·
O=C1CCSC2=C1SCc1sccc12 | -19 | · | · | · | 2 | · | · | ·
CSc1n[nH]c(NCc2ccc(C)cc2)n1 | 2 | 2 | -3 | 55* | 0 | 2 | -7 | -12
Cc1c(CCC(=O)O)c(=O)oc2cc(OCc3ccccc3Br)ccc12 | 19 | -3 | 3 | 83* | 4 | 9 | 76* | -9 | Scp1 DSF=-11
Cc1ccc(NC(=O)N2CCC(NC(=O)c3cccc(C)c3)CC2)cc1 | -3 | 7 | 0 | 103* | 1 | 1 | 55* | -9 | Scp1 DSF=-7
O=C(Nc1cc(S(=O)(=O)Nc2ccc(Cl)cc2)ccc1O)c1ccc(S(=O)(=O)N2CCCCCC2)cc1 | 5 | -1 | 6 | 81* | 3 | 2 | 77* | -15 | Scp1 DSF=9.9*
Cc1cc(C)n(CCCNC(=O)C2CC(=O)N(Cc3ccccc3)C2)n1 (stereo not drawn) | -2 | -5 | -2 | -3 | -4 | 0 | -3 | -4
COc1cnn(-c2ccc(C)cc2)c(=O)c1Cl | -6 | -2 | 0 | 1 | 0 | 1 | · | ·
Cc1ccc2[nH]cc(CCNC(=O)C3CCCO3)c2c1 (stereo not drawn) | 5 | 2 | 0 | -4 | -1 | 1 | · | ·
CC1(C(=O)NS(=O)(=O)c2ccccc2Cl)CCN1C(=O)c1ccco1 (stereo not drawn) | -1 | -1 | 2 | · | -1 | · | · | ·
CCN1C(=O)[C@H]2[C@H]3CN=C(SCC4CC4)N3[C@@](Cc3ccccc3)(C(=O)OC)[C@H]2C1=O | -2 | 4 | -3 | 82* | 2 | 0 | 96* | -6 | Scp1 DSF=-12
Cc1ccc(C(=O)N/N=C\C=C\c2ccc(Br)cc2)cn1 | -19 | 6 | 6 | 72* | 1 | 36 | 48* | -6 | Scp1 DSF=-16
CCOC(=O)N(O)c1ccc(C=Cc2ccccc2)cc1 | -7 | 10 | 2 | 59* | 5 | · | 50* | -8 | Scp1 DSF=-18
N#Cc1ccccc1OCC(=O)OCCCOC(=O)COc1ccccc1C#N | 7 | 1 | 0 | 96* | 1 | 3 | -12 | -16
CC(C[N+](C)(C)C)OC(=O)C1(c2ccccc2)CCCC1 (stereo not drawn) | 3 | 0 | -3 | 63* | -2 | 0 | -20 | -16
SMILES | SUMO1-SIM PPI | DNMT1 inh | STEP inh | Scp1 inh | LMPTP block | GRK2 aptamer HTS | Scp1 confirm | Scp-1 MG ctr | others
N=c1c(S(=O)(=O)c2ccc(Cl)cc2)cc2c(=O)n3ccccc3nc2n1Cc1ccco1 | -4 | 21 | 5 | 52* | 5 | 1 | 4 | -1
Cc1ccc(S(=O)(=O)C[C@@H]2OC[C@H](CO)N2S(=O)(=O)c2ccc(C)cc2)cc1 | 5 | · | · | · | 0 | · | · | ·
CCCCn1c2nc3ccccc3nc2c2c(=N)oc(C)nc21 | -16 | -7 | -2 | 3 | 0 | · | · | ·
Cc1c(/C(O)=C2/C(=O)C(=O)N(CCN3CCOCC3)C2c2cccnc2)cnn1-c1ccccc1 (stereo not drawn) | -6 | 0 | -6 | -3 | -4 | 0 | · | ·
CCCCNC(=O)C1(C)CCC(=O)N1C1CCN(Cc2ccccc2)CC1 (stereo not drawn) | 3 | 5 | -1 | · | 0 | · | · | ·
CN1C2=NCCN2C(=O)c2cc(Cl)ccc21 | 3 | 0 | 1 | 11 | -2 | 0 | · | ·
Cc1ccc(CN2C(=O)N/C(=C/c3ccc(-c4ccc(C(=O)O)cc4)o3)C2=O)cc1 | 39* | 42 | 7 | 59* | 4 | 0 | 48* | -11 | Scp1 DSF=4
CCCCCc1ccnc(CC(=O)c2ccc(OC)cc2)c1 | -3 | 0 | 0 | 94* | -1 | · | -18 | -19
O=C(O)C1OC(C(=O)O)C(C(=O)O)C1C(=O)O (stereo not drawn) | 15 | 0 | 2 | 5 | -3 | · | · | ·
CCOC(=O)C1CCN(c2nc(C)cc(C)c2C#N)CC1 | 2 | 0 | 3 | -4 | 1 | 1 | · | ·
O=C(Nn1cnnc1)c1ccc(Cl)c(Cl)c1 | 9 | 0 | -1 | -6 | -3 | 1 | · | ·
Cn1c(NNC(=O)c2cccc3ccccc23)cc(=O)n(C)c1=O | -10 | -5 | 0 | -1 | -2 | 0 | -4 | 1

Screening results as filed in PubChem BioAssay.
